Assay results reported in ChEMBL document CHEMBL1153465, “C5-Modified nucleosides exhibiting anticancer activity” (Bioorg Med Chem Lett, 2009).

Tests used:
Format in all cases: functional
NCI-H23 [1] = assay: Cytotoxicity against human NCI-H23 cells at 10 uM by SRB assay
Procedure, shortened: (§1)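 Growth inhibition measured at one fixed test concentration by sulforhodamine B assay. Cells were kept in RPMI 1640 plus 5% fetal bovine serum at 37 °C under humidified 5% CO₂. Adriamycin served as positive control. Results are given as […] of cancer cell growth.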

MDA-MB-231 [2] = assay: Cytotoxicity against human MDA-MB-231 cells at 10 uM by SRB assay; procedure, shortened: as §1
HCT-15 [3] = assay: Cytotoxicity against human HCT15 cells at 10 uM by SRB assay; procedure, shortened: as §1
PC-3 [4] = assay: Cytotoxicity against human PC3 cells at 10 uM by SRB assay; procedure, shortened: as §1
NUGC-3 = assay: Cytotoxicity against human NUGC3 cells by SRB assay
PC-3 [5] = assay: Cytotoxicity against human PC3 cells by SRB assay
NCI-H23 [6] = assay: Cytotoxicity against human NCI-H23 cells by SRB assay
MDA-MB-231 [7] = assay: Cytotoxicity against human MDA-MB-231 cells by SRB assay
ACHN = assay: Cytotoxicity against human ACHN cells by SRB assay
HCT-15 [8] = assay: Cytotoxicity against human HCT15 cells by SRB assay

| Compound | growth, % of control at 10 µM (NCI-H23 [1]) [%] | growth, % of control at 10 µM (MDA-MB-231 [2]) [%] | growth, % of control at 10 µM (HCT-15 [3]) [%] | growth, % of control at 10 µM (PC-3 [4]) [%] | GI50 (NUGC-3) [µM] | GI50 (PC-3 [5]) [µM] | GI50 (NCI-H23 [6]) [µM] | GI50 (MDA-MB-231 [7]) [µM] | GI50 (ACHN) [µM] | GI50 (HCT-15 [8]) [µM] |
| --- | --- | --- | --- | --- | --- | --- | --- | --- | --- | --- |
| CC(=O)OC[C@H]1O[C@@H](n2cc(-c3cc(-c4ccc(C(C)C)cc4)no3)c(=O)[nH]c2=O)C[C@@H]1OC(C)=O | 108 | 83.2 | 80.9 | 50.3 | – | – | – | – | – | – |
| CC(=O)OC[C@H]1O[C@@H](n2cc(-c3cc(-c4ccc(C(C)(C)C)cc4)no3)c(=O)[nH]c2=O)C[C@@H]1OC(C)=O | 112 | 69.3 | 53.8 | 27.5 | – | – | – | – | – | – |
| CCc1ccc(Cn2cc(-c3cn([C@H]4C[C@H](OC(C)=O)[C@@H](COC(C)=O)O4)c(=O)[nH]c3=O)nn2)cc1 | 77.2 | 97.7 | 88 | 91.2 | – | – | – | – | – | – |
| CCc1ccc(-c2cc(-c3cn([C@H]4C[C@H](OC(C)=O)[C@@H](COC(C)=O)O4)c(=O)[nH]c3=O)on2)cc1 | 92.7 | 97.4 | 92.2 | 62.8 | – | – | – | – | – | – |
| CC(=O)OC[C@H]1O[C@@H](n2cc(-c3cn(Cc4ccccc4)nn3)c(=O)[nH]c2=O)C[C@@H]1OC(C)=O | 98.2 | 102 | 92.3 | 92.1 | – | – | – | – | – | – |
| CC(=O)OC[C@H]1O[C@@H](n2cc(-c3cc(C)no3)c(=O)[nH]c2=O)C[C@@H]1OC(C)=O | 101 | 106 | 102 | 92.4 | – | – | – | – | – | – |
| CCCCCc1cc(-c2cn([C@H]3C[C@H](OC(C)=O)[C@@H](COC(C)=O)O3)c(=O)[nH]c2=O)on1 | 88.9 | 91.5 | 98.7 | 93.9 | – | – | – | – | – | – |
| CC(C)(C)c1ccc(Cn2cc(-c3cn([C@H]4C[C@H](O)[C@@H](CO)O4)c(=O)[nH]c3=O)nn2)cc1 | 95 | 106 | 96.9 | 92.3 | – | – | – | – | – | – |
| CCCCCCCCc1cc(-c2cn([C@H]3C[C@H](O)[C@@H](CO)O3)c(=O)[nH]c2=O)on1 | 120 | 96.7 | 88.2 | 77.3 | – | – | – | – | – | – |
| CCCCc1ccc(-c2cc(-c3cn([C@H]4C[C@H](OC(C)=O)[C@@H](COC(C)=O)O4)c(=O)[nH]c3=O)on2)cc1 | 97.4 | 72.2 | 71.4 | 30.4 | – | – | – | – | – | – |
| CC(C)(C)c1ccc(-c2cc(-c3cn([C@H]4C[C@H](O)[C@@H](CO)O4)c(=O)[nH]c3=O)on2)cc1 | 98.9 | 102 | 79.8 | 87.9 | – | – | – | – | – | – |
| O=c1[nH]c(=O)n([C@H]2C[C@H](O)[C@@H](CO)O2)cc1-c1cn(Cc2ccccc2)nn1 | 97.5 | 103 | 88.3 | 92.1 | – | – | – | – | – | – |
| CC(=O)OC[C@H]1O[C@@H](n2cc(-c3cn(Cc4ccc(C(C)C)cc4)nn3)c(=O)[nH]c2=O)C[C@@H]1OC(C)=O | 86.7 | 98.1 | 96.5 | 91.3 | – | – | – | – | – | – |
| CC(=O)OC[C@H]1O[C@@H](n2cc(-c3cc(-c4ccccc4)no3)c(=O)[nH]c2=O)C[C@@H]1OC(C)=O | 91.4 | 95 | 92.2 | 85.5 | – | – | – | – | – | – |
| CC(=O)OC[C@H]1O[C@@H](n2cc(-c3cn(Cc4ccc(C(C)(C)C)cc4)nn3)c(=O)[nH]c2=O)C[C@@H]1OC(C)=O | 106 | 105 | 94.2 | 90.4 | – | – | – | – | – | – |
| CCCc1cc(-c2cn([C@H]3C[C@H](OC(C)=O)[C@@H](COC(C)=O)O3)c(=O)[nH]c2=O)on1 | 96.9 | 102 | 98.8 | 88.1 | – | – | – | – | – | – |
| COc1cccc2c1C(=O)c1c(O)c3c(c(O)c1C2=O)C[C@@](O)(C(=O)CO)C[C@@H]3O[C@H]1C[C@H](N)[C@H](O)[C@H](C)O1 [DOXORUBICIN] | – | – | – | – | 0.25 | 0.73 | 0.51 | 0.61 | 0.41 | 1.64 |
